In ChEMBL document CHEMBL1811814, “Synthesis and evaluation of indole, pyrazole, chromone and pyrimidine based conjugates for tumor growth inhibitory activities--development of highly efficacious cytotoxic agents” (Eur J Med Chem, 2010):

Columns and labels:
Type in all cases: organism-based
Mus musculus [1] = assay: Toxicity in mouse assessed as mouse survival at 200 mg/kg, ip qd on day 19; design: dose 200 mg/kg, route intraperitoneal; conditions: in vivo
Outline: (§1)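 Female athymic nude mice were given intraperitoneal injections of 400, 200 or 100 mg/kg, one mouse per dose level. Body weight loss was monitored, and survival was recorded after 19 days.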

Mus musculus [2] = assay: Toxicity in mouse assessed as mouse survival at 400 mg/kg, ip qd on day 19; design: dose 400 mg/kg, route intraperitoneal; conditions: in vivo; outline: as §1
Mus musculus [3] = assay: Toxicity in mouse assessed as mouse survival at 25 mg/kg, ip qd on day 19; design: dose 25 mg/kg, route intraperitoneal; conditions: in vivo
Mus musculus [4] = assay: Toxicity in mouse assessed as mouse survival at 50 mg/kg, ip qd on day 19; design: dose 50 mg/kg, route intraperitoneal; conditions: in vivo
[5] = Toxicity in mouse assessed as mouse survival administered intraperitoneally once daily measured after 19 days; conditions: in vivo, ip; outline: as §1
Mus musculus [6] = assay: Toxicity in mouse assessed as mouse survival at 100 mg/kg, ip qd on day 19; design: dose 100 mg/kg, route intraperitoneal; conditions: in vivo; outline: as §1

Question: For `O=C1NC(=O)C(=Cc2cn(Cc3ccccc3)c3ccccc23)C(=O)N1`, which Activity (Mus musculus [1]) is on record?
Answer: Toxic

Question: And the Activity (Mus musculus [2])?
Answer: Toxic

Question: What about the Activity (Mus musculus [3]) of the same compound?
Answer: Non-toxic

Question: And the Activity (Mus musculus [4])?
Answer: Non-toxic

Question: What about the MTD at 456 h [5] of the same compound?
Answer: 50 mg/kg

Question: And the Activity (Mus musculus [6])?
Answer: Toxic

Question: For `CN1C(=O)C(=Cc2cn(Cc3ccccc3)c3ccccc23)C(=O)N(C)C1=O`, which Activity (Mus musculus [1]) is on record?
Answer: Non-toxic

Question: What about the Activity (Mus musculus [2]) of the same compound?
Answer: Non-toxic

Question: And the MTD at 456 h [5]?
Answer: 400 mg/kg

Question: What about the Activity (Mus musculus [6]) of the same compound?
Answer: Non-toxic
